According to PubChem BioAssay AID651935 (Vanderbilt Specialized Chemistry Center, 2012):
Calls of active or inactive are those of the source. No rule for the calls is given here.

Biological target: Muscarinic acetylcholine receptor M4 (Rattus norvegicus) (UniProt P08485)
Experiment: rat M4 positive allosteric modulation check – CHO cells, calcium flux, selectivity assay for M5 PAM discovery project (AID 651935)
In short: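 Assay system: CHO-K1 cells stably expressing rat M4 receptor with chimeric Gqi5 / Buffer or medium: HBSS plus HEPES and probenecid, pH 7.4 / Also added: acetylcholine EC20 / Schedule: dye load 45-60 min 37 °C, compound 1.5 min pre-incubation / Signal: calcium mobilization by Fluo-4 AM fluorescence / Evaluation: baseline-corrected signal as % of maximal acetylcholine response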

Sequence of Muscarinic acetylcholine receptor M4 (Rattus norvegicus) (P08485 whole entry, looked up): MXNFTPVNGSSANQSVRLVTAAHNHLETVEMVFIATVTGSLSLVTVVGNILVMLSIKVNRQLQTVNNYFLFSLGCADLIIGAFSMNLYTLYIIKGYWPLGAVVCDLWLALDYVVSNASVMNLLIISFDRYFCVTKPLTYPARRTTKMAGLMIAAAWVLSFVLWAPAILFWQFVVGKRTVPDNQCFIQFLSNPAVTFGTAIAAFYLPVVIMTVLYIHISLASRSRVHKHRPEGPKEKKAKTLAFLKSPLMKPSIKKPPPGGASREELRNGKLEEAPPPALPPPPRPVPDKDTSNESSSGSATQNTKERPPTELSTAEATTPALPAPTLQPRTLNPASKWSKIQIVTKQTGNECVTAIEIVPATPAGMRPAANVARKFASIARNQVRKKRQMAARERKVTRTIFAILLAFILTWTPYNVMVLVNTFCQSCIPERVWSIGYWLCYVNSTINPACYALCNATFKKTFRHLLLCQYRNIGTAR

Q: With `O=C1C(=O)N(CCOc2ccccc2)c2ccc(OC(F)(F)F)cc21` as the molecule, how does the outcome read?
A: inactive
